These results are taken from ChEMBL document CHEMBL3124772, “Design, synthesis, and evaluation of conformationally restricted acetanilides as potent and selective β3 adrenergic receptor agonists for the treatment of overactive bladder” (J Med Chem, 2014).

As a reminder, the EC50 is the concentration at which the effect is half-maximal. One may read the IC50 as the point on the concentration scale where inhibition reaches its midpoint. As a reminder, the half-life is the time in which the quantity being followed falls by half. Higher therefore signals slow loss. Usually fraction unbound stands for the share of the substance not bound to proteins or other matrix. One may read the Papp as a coefficient for how fast a substance crosses the barrier. One may read the bioavailability as the share of a dose that reaches the circulation, judged against a reference dose that is usually intravenous. High values mean good availability, low ones poor availability.

For data set [1], the target named is T1, Beta-3 adrenergic receptor (Homo sapiens, UniProt P13945). The data set is described as follows: Agonist activity at human beta-3 adrenergic receptor expressed in CHO cells assessed as increase in intracellular cAMP accumulation after 30 mins by time-resolved fluorescence assay. Type of data set: functional, cell-based. The gist of the method: (§1)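 CHO cells stably transfected with cloned β3-AR, harvested after 3 days subculture with enzyme-free dissociation, 6000 cells in HBSS with 5 mM HEPES, 0.1% BSA and 0.6 mM IBMX. Ligand at 10⁻¹⁰ to 10⁻⁵ M final, 30 min room temperature with labeled cAMP antibody; LANCE TR-FRET read after 1 h detection, cAMP from standard curve.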
In general terms: Cyclic AMP is a second messenger, typically raised through Gs and lowered through Gi signalling.
Target sequence in this assay (P13945 whole entry): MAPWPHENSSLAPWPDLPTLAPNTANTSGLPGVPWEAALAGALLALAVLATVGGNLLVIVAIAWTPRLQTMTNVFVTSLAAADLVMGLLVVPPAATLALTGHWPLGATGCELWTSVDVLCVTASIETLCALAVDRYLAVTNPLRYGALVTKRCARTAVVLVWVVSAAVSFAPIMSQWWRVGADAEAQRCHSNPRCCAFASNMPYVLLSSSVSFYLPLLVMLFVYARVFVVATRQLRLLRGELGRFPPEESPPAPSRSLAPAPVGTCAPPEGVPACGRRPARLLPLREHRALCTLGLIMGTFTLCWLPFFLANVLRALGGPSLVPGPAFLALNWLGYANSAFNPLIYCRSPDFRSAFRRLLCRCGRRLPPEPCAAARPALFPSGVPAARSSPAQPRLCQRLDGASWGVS

Data set [2] deals with T1, Beta-3 adrenergic receptor. Kind of data set: Agonist activity at human beta-3 adrenergic receptor expressed in CHO cells assessed as increase in intracellular cAMP accumulation at 10^-10 to 10^-5 M after 30 mins by time-resolved fluorescence assay relative to R-(-)isoproterenol. It counts as functional, cell-based. The gist of the method:
as §1
Target sequence in this assay (P13945 whole entry, looked up): as the sequence (P13945 whole entry) above

Data set [3] deals with Beta-1 adrenergic receptor (Homo sapiens, UniProt P08588). The data set is described as follows: Displacement of [125I]-cyanopindolol from recombinant human beta-1 adrenergic receptor expressed in CHO cell membranes after 1 hr by scintillation counting analysis.
The target of data set [4] is Beta-2 adrenergic receptor (Homo sapiens, UniProt P07550). Kind of data set: Displacement of [125I]-cyanopindolol from recombinant human beta-2 adrenergic receptor expressed in CHO cell membranes after 1 hr by scintillation counting analysis. (In general: Displacement assays read how much labelled ligand stays bound in the presence of the test substance.)
Data set [5] in a line: Half life in Sprague-Dawley rat at 1 mg/kg, iv and 2 mg/kg, po. Type of data set: ADME, organism-based. To be noted: in vivo.
A short description of data set [6]: Fraction unbound in Sprague-Dawley rat plasma at 1 mg/kg, iv and 2 mg/kg, po. As to conditions: Sprague-Dawley, plasma. Type of data set: ADME, organism-based.
A short description of data set [7]: Intrinsic clearance in rat liver microsomes. Type of data set: ADME. As to conditions: read-out: CLH. For orientation: Liver microsomes are a subcellular fraction often used to study metabolism.
Data set [8] in a line: Plasma clearance in Sprague-Dawley rat at 1 mg/kg, iv and 2 mg/kg, po. It counts as ADME, organism-based.
Data set [9] can be described thus: Apparent permeability in MDCK2 cells. As to conditions: dog, MDCK. Type of data set: ADME, cell-based, Canis lupus familiaris, MDCK-II.
A short description of data set [10]: Oral bioavailability in Sprague-Dawley rat at 2 mg/kg. Type of data set: ADME, organism-based. To be noted: in vivo.
Data set [11] addresses Voltage-gated inwardly rectifying potassium channel KCNH2 (Homo sapiens, UniProt Q12809). Kind of data set: Inhibition of human ERG.

Sequence of Beta-2 adrenergic receptor (P07550 whole entry): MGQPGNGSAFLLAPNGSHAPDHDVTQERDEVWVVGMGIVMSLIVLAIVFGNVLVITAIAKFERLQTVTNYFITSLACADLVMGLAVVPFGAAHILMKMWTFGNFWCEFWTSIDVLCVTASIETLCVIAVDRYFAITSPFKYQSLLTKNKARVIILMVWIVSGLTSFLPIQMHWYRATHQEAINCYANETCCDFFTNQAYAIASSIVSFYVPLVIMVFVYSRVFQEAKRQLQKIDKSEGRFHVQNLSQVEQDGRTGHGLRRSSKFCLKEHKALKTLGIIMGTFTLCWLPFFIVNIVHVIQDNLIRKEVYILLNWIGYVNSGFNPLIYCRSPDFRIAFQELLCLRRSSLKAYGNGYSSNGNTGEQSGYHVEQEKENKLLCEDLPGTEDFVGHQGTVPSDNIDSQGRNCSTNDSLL
Sequence of Beta-1 adrenergic receptor (P08588 whole entry): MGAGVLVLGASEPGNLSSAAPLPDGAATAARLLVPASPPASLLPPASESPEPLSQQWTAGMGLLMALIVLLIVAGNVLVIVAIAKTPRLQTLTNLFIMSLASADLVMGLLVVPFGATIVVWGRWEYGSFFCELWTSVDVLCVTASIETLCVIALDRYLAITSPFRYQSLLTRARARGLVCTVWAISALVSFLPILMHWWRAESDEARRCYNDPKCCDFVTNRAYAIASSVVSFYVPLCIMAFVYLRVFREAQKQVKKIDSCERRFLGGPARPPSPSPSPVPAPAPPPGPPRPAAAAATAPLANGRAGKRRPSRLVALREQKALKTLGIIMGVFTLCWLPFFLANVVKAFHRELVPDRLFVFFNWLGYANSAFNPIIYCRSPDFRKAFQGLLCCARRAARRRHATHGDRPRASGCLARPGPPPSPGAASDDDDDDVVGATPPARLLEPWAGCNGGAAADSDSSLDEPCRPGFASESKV
Sequence of Voltage-gated inwardly rectifying potassium channel KCNH2 (Q12809 whole entry): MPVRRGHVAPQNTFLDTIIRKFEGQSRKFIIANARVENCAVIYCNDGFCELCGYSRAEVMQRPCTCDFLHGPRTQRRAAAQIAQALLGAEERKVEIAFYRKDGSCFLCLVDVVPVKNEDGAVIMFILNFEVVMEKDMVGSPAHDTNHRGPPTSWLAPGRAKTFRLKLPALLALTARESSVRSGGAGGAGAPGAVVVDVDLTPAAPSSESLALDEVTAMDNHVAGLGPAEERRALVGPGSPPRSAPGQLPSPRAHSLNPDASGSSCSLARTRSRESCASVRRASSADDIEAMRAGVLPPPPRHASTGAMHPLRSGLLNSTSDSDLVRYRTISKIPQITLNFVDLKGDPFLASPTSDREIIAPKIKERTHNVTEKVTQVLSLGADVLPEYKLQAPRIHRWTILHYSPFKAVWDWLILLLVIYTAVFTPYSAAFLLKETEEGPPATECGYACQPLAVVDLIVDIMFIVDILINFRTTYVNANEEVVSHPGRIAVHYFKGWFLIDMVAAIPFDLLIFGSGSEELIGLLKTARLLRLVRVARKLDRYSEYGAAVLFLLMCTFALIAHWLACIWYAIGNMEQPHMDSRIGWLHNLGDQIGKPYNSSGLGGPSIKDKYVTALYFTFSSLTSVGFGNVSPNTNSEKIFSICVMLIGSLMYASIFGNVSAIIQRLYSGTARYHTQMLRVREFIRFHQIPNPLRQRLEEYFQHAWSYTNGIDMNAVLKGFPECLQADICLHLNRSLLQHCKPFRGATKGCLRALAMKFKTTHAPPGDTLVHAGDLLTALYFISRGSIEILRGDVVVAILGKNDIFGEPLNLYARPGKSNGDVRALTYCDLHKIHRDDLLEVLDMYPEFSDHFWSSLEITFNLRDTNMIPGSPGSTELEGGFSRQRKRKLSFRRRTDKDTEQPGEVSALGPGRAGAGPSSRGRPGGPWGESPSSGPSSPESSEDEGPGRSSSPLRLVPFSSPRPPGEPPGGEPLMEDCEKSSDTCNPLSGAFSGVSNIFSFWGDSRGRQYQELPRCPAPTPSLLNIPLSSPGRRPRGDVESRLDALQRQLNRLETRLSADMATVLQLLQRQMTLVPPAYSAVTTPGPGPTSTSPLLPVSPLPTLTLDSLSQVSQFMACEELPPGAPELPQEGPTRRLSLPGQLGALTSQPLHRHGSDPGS

Consider `O=C(Nc1ccc(C[C@@H]2CC[C@H]([C@H](O)c3ccccc3)N2)cc1)[C@@H]1CCc2sc(-c3ccc(F)cc3)nc21`, for which, in data set [1], the EC50 was 186 nM. The Activity in data set [2] was determined as 76%. In addition, the IC50 was 4.33 µM in [3] and 2.51 µM in data set [4].

The molecule `Nc1nc2c(s1)CCC[C@H]2C(=O)Nc1ccc(C[C@@H]2CC[C@H]([C@H](O)c3ccccc3)N2)cc1` had a half-life in data set [5] of 3 h. This molecule also displayed a fraction unbound in data set [6] of 0.14. In addition, in data set [7], the CLint scaled came out at 63 mL/min/kg. Further, in [8], the clearance is 185 mL/min/kg. For the same molecule, the EC50 in data set [1] came to 0.21 nM. Besides, in [2], the Activity turned out to be 103%. Further, the IC50 in [3] and in data set [4] was above 20 µM each time. For the same molecule, the Papp in data set [9] stood at 5 ×10⁻⁶ cm/s. The bioavailability in data set [10] worked out at 0%.

For `CC[C@@H](C(=O)Nc1ccc(C[C@@H]2CC[C@H]([C@H](O)c3ccccc3)N2)cc1)c1csc(N)n1`, the EC50 in data set [1] is 0.83 nM. Also, the Activity in data set [2] was found to be 85%. For the same molecule, the IC50 in data set [3] and in data set [4] was above 20 µM in each case.

For the molecule `C[C@H](C(=O)Nc1ccc(C[C@@H]2CC[C@H]([C@H](O)c3ccccc3)N2)cc1)c1csc(N)n1`, the EC50 in data set [1] worked out at 0.67 nM. The Activity in [2] stood at 85%. The IC50 in [3] and in data set [4] was above 20 µM in each case.

As to `Nc1nc2c(s1)CC[C@H]2C(=O)Nc1ccc(C[C@@H]2CC[C@H]([C@H](O)c3cccc(F)c3)N2)cc1`, the EC50 in data set [1] came to 0.04 nM. In addition, the Activity in data set [2] was 94%. Further, the IC50 in data set [3] was above 20 µM; in data set [4], above 20 µM; in data set [11], 4 µM.

In the case of `Nc1nc2c(s1)CC[C@H]2C(=O)Nc1ccc(C[C@@H]2CC[C@H]([C@H](O)c3ccc(F)cc3)N2)cc1`, the EC50 in data set [1] was 0.13 nM. In addition, in [2], the Activity was found to be 72%. Further, the IC50 in data set [3] is above 20 µM; in [4], above 20 µM; in data set [11], 5.6 µM.

As to `CCC[C@@H](C(=O)Nc1ccc(C[C@@H]2CC[C@H]([C@H](O)c3ccccc3)N2)cc1)c1csc(N)n1`, the EC50 in data set [1] was 0.88 nM. The Activity in data set [2] is 66%. Also, the IC50 in data set [3] and in data set [4] was above 20 µM throughout.

As for `CCc1nc2c(s1)CC[C@H]2C(=O)Nc1ccc(C[C@@H]2CC[C@H]([C@H](O)c3ccccc3)N2)cc1`, in data set [1], the EC50 turned out to be 1.95 nM. Moreover, in [2], the Activity is 37%. Further, the IC50 in data set [3] and in data set [4] was above 20 µM each time.

Turning to `C[C@@H](C(=O)Nc1ccc(C[C@@H]2CC[C@H]([C@H](O)c3cccnc3)N2)cc1)n1cccn1`, the half-life in data set [5] was 2 h. The clearance in data set [8] came to 34 mL/min/kg. For the same molecule, the EC50 in data set [1] was determined as 16.7 nM. The Activity in data set [2] is 102%. Also, the IC50 in data set [3] and in data set [4] was above 20 µM throughout. In data set [10], this molecule gave a bioavailability of 29%.

For `O=C(Cn1cccn1)Nc1ccc(C[C@@H]2CC[C@H]([C@H](O)c3cccnc3)N2)cc1`, the EC50 in data set [1] came out at 76.7 nM. Moreover, in data set [2], the Activity was found to be 72%. For the same molecule, the IC50 in data set [3] and in [4] was above 20 µM each time.

Regarding `Nc1nc2c(s1)CCCC[C@H]2C(=O)Nc1ccc(C[C@@H]2CC[C@H]([C@H](O)c3ccccc3)N2)cc1`, the EC50 in data set [1] is 1.86 nM. Moreover, in data set [2], the Activity is 70%. For the same molecule, the IC50 in data set [3] and in data set [4] was above 20 µM each time.

Molecule `Cc1nc2c(s1)CC[C@H]2C(=O)Nc1ccc(C[C@@H]2CC[C@H]([C@H](O)c3ccccc3)N2)cc1` had a half-life in data set [5] of 1 h. Moreover, the fraction unbound in data set [6] was found to be 0.05. Further, the CLint scaled in data set [7] came to 135 mL/min/kg. In data set [8], the clearance was 87 mL/min/kg. Moreover, the EC50 in data set [1] stood at 0.48 nM. The Activity in [2] is 96%. For the same molecule, the IC50 in data set [3] and in data set [4] was above 20 µM in each case. For the same molecule, the Papp in data set [9] came to 26 ×10⁻⁶ cm/s. The same molecule yielded a bioavailability in data set [10] of 6%.

Regarding `O=C(Nc1ccc(C[C@@H]2CC[C@H]([C@H](O)c3cccnc3)N2)cc1)[C@@H]1CCc2sc(C3CC3)nc21`, in [1], the EC50 came to 12.4 nM. In addition, the Activity in data set [2] came out at 43%. In addition, the IC50 in [3] and in data set [4] was above 20 µM each time.

On to `O=C(Nc1ccc(C[C@@H]2CC[C@H]([C@H](O)c3cccnc3)N2)cc1)[C@@H]1CCc2sc(-c3ccc(F)cc3)nc21`, for which, in data set [1], the EC50 was 8.78 nM. In [2], the Activity worked out at 15%. In addition, the IC50 amounted to 13.3 µM in [3] and 2.47 µM in data set [4].

Turning to `CC(C)[C@@H](C(=O)Nc1ccc(C[C@@H]2CC[C@H]([C@H](O)c3ccccc3)N2)cc1)c1csc(N)n1`, in [1], the EC50 turned out to be 1.6 nM. Moreover, the Activity in data set [2] was 85%. The IC50 in [3] and in data set [4] was above 20 µM each time.

Take `Nc1nc2c(s1)CC[C@@H]2C(=O)Nc1ccc(C[C@@H]2CC[C@H]([C@H](O)c3ccccc3)N2)cc1`: the EC50 in data set [1] amounted to 44.2 nM. Also, the Activity in data set [2] is 91%. Further, the IC50 in data set [3] and in data set [4] was above 20 µM each time.

Regarding `Nc1nc2c(s1)CC[C@H]2C(=O)Nc1ccc(C[C@@H]2CC[C@H]([C@H](O)c3cccc(Cl)c3)N2)cc1`, in data set [1], the EC50 worked out at 0.15 nM. Further, in data set [2], the Activity was 93%. In addition, the IC50 in [3] was above 20 µM; in [4], 8.45 µM.

With `C[C@@H](C(=O)Nc1ccc(C[C@@H]2CC[C@H]([C@H](O)c3ccccc3)N2)cc1)c1csc(N)n1`, the half-maximal effective concentration (EC50) in data set [1] came to 0.18 nM. In addition, the Activity in data set [2] came out at 84%. Besides, the IC50 in data set [3] and in [4] was above 20 µM each time.

Regarding `CCc1nc2c(s1)CC[C@H]2C(=O)Nc1ccc(C[C@@H]2CC[C@H]([C@H](O)c3cccnc3)N2)cc1`, the EC50 in [1] came out at 13.6 nM. Further, the Activity in data set [2] is 49%. For the same molecule, the IC50 in data set [3] and in data set [4] was above 20 µM throughout.

For the molecule `O=C(Nc1ccc(C[C@@H]2CC[C@H]([C@H](O)c3ccccc3)N2)cc1)[C@@H]1CCc2scnc21`, the half-life in data set [5] was 1 h. Further, the fraction unbound in data set [6] stood at 0.1. In addition, the CLint scaled in data set [7] amounted to 68 mL/min/kg. The molecule also returned a clearance in [8] of 80 mL/min/kg. Further, in data set [1], the EC50 was 0.64 nM. Moreover, in data set [2], the Activity was determined as 101%. Moreover, the IC50 in data set [3] and in [4] was above 20 µM in each case. The Papp in data set [9] amounted to 24 ×10⁻⁶ cm/s. For the same molecule, the bioavailability in data set [10] is 12%.
